Experimental data as given in ChEMBL document CHEMBL1130266, “Monoaryl- and bisaryldihydroxytropolones as potent inhibitors of inositol monophosphatase” (J Med Chem, 1997).

assay: Concentration required to inhibit the activity of inositol monophosphatase by 50%
Outline: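 Human recombinant IMPase expressed in E. coli and purified to homogeneity. […] Enzyme adjusted so ≤10% substrate used. Duplicate rates at six inhibitor concentrations plus no-inhibitor control, fitted to v = V0/(1+[I]/IC50).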

| Structure (SMILES) | IC50 [µM] |
| --- | --- |
| O=c1c(O)c(-c2cc3ccccc3o2)cc(-c2cc3ccccc3o2)c(O)c1O | 40 |
| O=Cc1cccc(-c2cc(-c3cccc(C=O)c3)c(O)c(=O)c(O)c2O)c1 | > 100 |
| O=c1ccc(-c2cccc(-c3nnc(-c4ccc5ccccc5c4)o3)c2)c(O)c(O)c1O | 40 |
| O=c1ccc(-c2ccc3ccccc3c2)c(O)c(O)c1O | > 100 |
| O=c1c(O)c(-c2ccccc2F)cc(-c2ccccc2F)c(O)c1O | > 200 |
| NCCc1ccc(-c2ccc(=O)c(O)c(O)c2O)cc1 | 90 |
| O=c1c(O)c(-c2ccc(C(F)(F)F)cc2)cc(-c2ccc(C(F)(F)F)cc2)c(O)c1O | 200 |
| O=c1c(O)c(O)ccc(-c2ccc(C(F)(F)F)cc2)c1O | 130 |
| O=c1c(O)c(-c2cccc(-c3nnc(-c4ccc5ccccc5c4)o3)c2)cc(-c2cccc(-c3nnc(-c4ccc5ccccc5c4)o3)c2)c(O)c1O | > 200 |
| O=c1cccc(-c2ccccc2)c(O)c1O | 200 |
| O=c1c(O)c(-c2cccc(C(F)(F)F)c2)cc(-c2cccc(C(F)(F)F)c2)c(O)c1O | > 200 |
| O=c1ccc(-c2ccccc2F)c(O)c(O)c1O | 65 |
| O=c1c(O)c(-c2cc(C(F)(F)F)cc(C(F)(F)F)c2)cc(-c2cc(C(F)(F)F)cc(C(F)(F)F)c2)c(O)c1O | 70 |
| O=c1c(O)c(-c2ccc3ccccc3c2)cc(-c2ccc3ccccc3c2)c(O)c1O | > 100 |
| CC(=O)Nc1cccc(-c2cc(-c3cccc(NC(C)=O)c3)c(=O)c(O)c(O)c2O)c1 | 65 |
| O=c1c(O)c(-c2cccc3ccccc23)cc(-c2cccc3ccccc23)c(O)c1O | > 100 |
| O=c1c(O)c(O)ccc2cc(O)c(O)c(O)c12 | > 200 |

Now those with a lower IC50, led by results:

| IC50 [µM] | Structure (SMILES) |
| --- | --- |
| 20 | CC(=O)Nc1cccc(-c2ccc(=O)c(O)c(O)c2O)c1 |
| 10 | O=c1ccc(-c2ccc(O)cc2)c(O)c(O)c1O |
| 10 | O=c1c(O)c(-c2ccc(O)cc2)cc(-c2ccc(O)cc2)c(O)c1O |
| 10 | O=c1ccc(-c2cncnc2)c(O)c(O)c1O |
| 7 | O=c1c(O)c(O)ccc(-c2cccc(O)c2O)c1O |
| 25 | O=c1c(O)c(O)ccc(-c2ccsc2)c1O |
| 10 | O=c1c(O)cccc(O)c1O |
| 4 | N#Cc1cccc(-c2ccc(=O)c(O)c(O)c2O)c1 |
| 20 | O=Cc1cccc(-c2ccc(O)c(O)c(=O)c2O)c1 |
| 10 | O=c1c(O)c(O)ccc(-c2cc(C(F)(F)F)cc(C(F)(F)F)c2)c1O |
| 20 | O=c1ccc(-c2cccc3ccccc23)c(O)c(O)c1O |
| 35 | O=c1c(O)c(-c2ccsc2)cc(-c2ccsc2)c(O)c1O |
| 8 | O=c1c(O)c(O)ccc(-c2cccc([N+](=O)[O-])c2)c1O |
| 7 | O=c1c(O)c(O)ccc(-c2cc3ccccc3o2)c1O |
| 10 | O=c1c(O)c(Br)cc(Br)c(O)c1O |
| 15 | O=c1c(O)c(O)ccc(-c2cccs2)c1O |
| 30 | N#Cc1cccc(-c2cc(-c3cccc(C#N)c3)c(O)c(=O)c(O)c2O)c1 |
| 5 | O=c1ccc(CCCCO)c(O)c(O)c1O |
| 20 | O=c1ccc(-c2ccccc2)c(O)c(O)c1O |
| 10 | O=c1c(O)c(O)ccc(-c2cccc(C(F)(F)F)c2)c1O |
| 20 | O=c1c(O)c(-c2cccc([N+](=O)[O-])c2)cc(-c2cccc([N+](=O)[O-])c2)c(O)c1O |
